From publication PMC8159369 (Chemical Science, 2020) come the findings set out here.

For orientation: IC50 means the midpoint of a concentration-inhibition curve. Read a low IC50 as greater potency in that assay.

The experiment concerns the target HRP-labeled WGA. Put plainly: Enzyme-linked lectin assay. Details: species or system Triticum vulgaris. The settings on record: inhibition of binding of HRP-labeled WGA to covalently immobilized GlcNAc. An outline of the steps:
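ELLA in which the test compound competes with a surface-coated reference ligand for lectin binding. Dose–response curves were recorded over a concentration series. IC50 is the concentration giving 50% inhibition of lectin binding.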

Consider `CC(=O)N[C@@H]1[C@@H](O)[C@H](O)[C@@H](CO)O[C@H]1O` [GlcNAc, N-acetylglucosamine], for which the concentration for half-maximal inhibition (IC50) came to 15 mM.
